Measured values as given in ChEMBL document CHEMBL1759852, “A comparative study of proapoptotic potential of cyano analogues of boswellic acid and 11-keto-boswellic acid” (Eur J Med Chem, 2011).
pIC50: −log10 of the molar value. Activity calls are given as the source filed them. The calls are words filed in the database; no cut-off is given here.

Columns and labels:
HL-60 [1] = test: Induction of apoptosis in human HL60 cells assessed as early apoptotic cells at 4 uM after 6 hrs using Annexin-V-FITC/propidium iodide staining by flow cytometry (reference value: 6%); format: functional
Procedure, shortened: (§1)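 HL-60 cells (1 × 10^6/ml) treated 6 h at varied concentrations; camptothecin 4 μM 6 h positive control. AnnexinV-FITC and propidium iodide staining per kit; FL-1 versus FL-2 flow cytometry with quadrant statistics for apoptotic and necrotic populations; representative of three experiments.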

HL-60 [2] = test: Induction of apoptosis in human HL60 cells assessed as DNA ladder formation at 4 uM after 9 hrs by agarose gel electrophoresis; format: functional, cell-based
HL-60 [3] = test: Induction of apoptosis in human HL60 cells assessed as late apoptotic cells at 4 uM after 6 hrs using Annexin-V-FITC/propidium iodide staining by flow cytometry (reference value: 1%); format: functional; procedure, shortened: as §1
HL-60 [4] = test: Cell cycle arrest in human HL60 cells assessed as accumulation at sub-G1 phase at 4 uM after 18 hrs by flow cytometry relative to control
HL-60 [5] = test: Induction of apoptosis in human HL60 cells assessed as late apoptotic cells at 0.3 uM after 6 hrs using Annexin-V-FITC/propidium iodide staining by flow cytometry (reference value: 1%); format: functional; procedure, shortened: as §1
HL-60 [6] = test: Induction of apoptosis in human HL60 cells assessed as apoptotic cells at 2 uM after 9 hrs by scanning electron microscopy; format: functional, cell-based
Procedure, shortened: (§2)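 HL-60 seeded 2 × 10^5/ml in medium with 10% FCS, treated at 0.5 and 2 μM (DMSO stock; vehicle-only controls) for 9 h at 37 °C. Fixed 2.5% glutaraldehyde in 0.1 M phosphate pH 7.2 at 4 °C 1 h, post-fixed 1% OsO4 1 h, acetone-dehydrated, critical-point dried, gold-coated; surface ultrastructure by scanning electron microscopy.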

HL-60 [7] = test: Induction of apoptosis in human HL60 cells assessed as loss of cell cytoplasmic volume at 2 uM after 9 hrs by scanning electron microscopy; format: functional, cell-based; procedure, shortened: as §2
HL-60 [8] = test: Induction of apoptosis in human HL60 cells assessed as late apoptotic cells at 1 uM after 6 hrs using Annexin-V-FITC/propidium iodide staining by flow cytometry (reference value: 1%); format: functional; procedure, shortened: as §1
HL-60 [9] = test: Induction of apoptosis in human HL60 cells assessed as early apoptotic cells at 2 uM after 6 hrs using Annexin-V-FITC/propidium iodide staining by flow cytometry (reference value: 6%); format: functional; procedure, shortened: as §1
HL-60 [10] = test: Induction of apoptosis in human HL60 cells assessed as late apoptotic cells at 2 uM after 6 hrs using Annexin-V-FITC/propidium iodide staining by flow cytometry (reference value: 1%); format: functional; procedure, shortened: as §1
HL-60 [11] = test: Induction of apoptosis in human HL60 cells assessed as increase in scattered apoptotic bodies formation at 0.5 uM after 9 hrs using Hoechst 33258 staining by fluorescence microscopy; format: functional, cell-based
Procedure, shortened: (§3)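 HL-60 cells (2 × 10^6/3 ml) treated 9 h, washed twice in PBS, fixed and stained with Hoechst 33258; nuclear morphology and apoptotic bodies examined by inverted fluorescence microscopy.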

HeLa = test: Cytotoxicity against human HeLa cells after 48 hrs by MTT assay; format: functional, cell-based
Procedure, shortened: (§4)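 HL-60 (2 × 10^4/200 μl) or HeLa (1 × 10^4/200 μl) in RPMI-1640/MEM, 10% FCS, 37 °C, 5% CO2; treated 0.1–50 μM for 48 h, DMSO vehicle <0.2%. MTT added final 3 h; formazan dissolved in DMSO, OD 570 nm (reference 620 nm). IC50 as 50% viability versus untreated control; three experiments, CV <10%.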

HL-60 [12] = test: Cell cycle arrest in human HL60 cells assessed as accumulation at sub-G1 phase at 4 uM after 18 hrs by flow cytometry relative to control; format: functional
Procedure, shortened: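 HL-60 cells at 1 × 10^6/ml exposed 18 h; camptothecin 4 μM for 6 h as positive control. Cells pelleted 160 × g 5 min, PBS-washed, fixed in cold 70% alcohol overnight at −20 °C, RNase (400 μg/ml) digested, PI-stained; flow cytometry, hypo-diploid (<2n DNA) sub-G0/G1 fraction scored as apoptotic.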

HL-60 [13] = test: Induction of apoptosis in human HL60 cells assessed as cell shrinkage and apoptotic body formation at 0.5 uM after 9 hrs by scanning electron microscopy; format: functional, cell-based; procedure, shortened: as §2
HL-60 [14] = test: Induction of apoptosis in human HL60 cells assessed as nuclear condensation and blebbing at 0.5 to 2 uM after 9 hrs Hoechst 33258 staining by fluorescence microscopy; format: functional, cell-based; procedure, shortened: as §3
HL-60 [15] = test: Cytotoxicity against human HL60 cells after 48 hrs by MTT assay; format: functional, cell-based; conditions: HL-60, 48 h; procedure, shortened: as §4
HL-60 [16] = test: Induction of apoptosis in human HL60 cells assessed as early apoptotic cells at 1 uM after 6 hrs using Annexin-V-FITC/propidium iodide staining by flow cytometry (reference value: 6%); format: functional; procedure, shortened: as §1
HL-60 [17] = test: Induction of apoptosis in human HL60 cells assessed as smoothening of cell surface and blebbing of plasma membrane at 0.5 uM after 9 hrs by scanning electron microscopy; format: functional, cell-based; procedure, shortened: as §2
HL-60 [18] = test: Induction of apoptosis in human HL60 cells assessed as early apoptotic cells at 0.3 uM after 6 hrs using Annexin-V-FITC/propidium iodide staining by flow cytometry (reference value: 6%); format: functional; procedure, shortened: as §1
HL-60 [19] = test: Induction of apoptosis in human HL60 cells assessed as DNA ladder formation at 1 uM after 9 hrs by agarose gel electrophoresis; format: functional, cell-based
Procedure, shortened: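 HL-60 cells (2 × 10^6) treated 9 h; untreated negative control, camptothecin 4 μM positive control. Cells washed in PBS with 10 mM EDTA, lysed, genomic DNA extracted, precipitated, washed in 80% alcohol, dissolved in TE; run on 1.6% agarose at 50 V, ethidium bromide stained for laddering.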

HL-60 [20] = test: Induction of apoptosis in human HL60 cells assessed as induction of morphological changes after 9 hrs by scanning electron microscopy; format: functional, cell-based; procedure, shortened: as §2

Row | Compound | Activity (HL-60 [1]) | Activity (HL-60 [3]) | Activity (HL-60 [5]) | Activity (HL-60 [8]) | Activity (HL-60 [9]) | Activity (HL-60 [10]) | Activity (HL-60 [11]) | pIC50 (HeLa) | Activity (HL-60 [12]) | Activity (HL-60 [14]) | pIC50 (HL-60 [15]) | Activity (HL-60 [16]) | Activity (HL-60 [18]) | other results
1 | CC[C@@]1(O)C(=O)OCc2c1cc1n(c2=O)Cc2cc3ccccc3nc2-1 [CAMPTOTHECIN] | 35% | 4% |  |  |  |  |  |  |  |  |  |  |  | Activity (HL-60 [2]): Active; Activity (HL-60 [4]): 96%
2 | CCCCOC(=O)[C@@]1(C)C(=O)C(C#N)=C[C@]2(C)[C@H]3CC=C4[C@@H]5[C@@H](C)[C@H](C)CC[C@]5(C)CC[C@@]4(C)[C@]3(C)CC[C@@H]12 | 12% | 1% | 2% | 1% | 11% | 2% | Active | 5.10 | 76% | Active | 6.38 | 10% | 9% | Activity (HL-60 [6]): Active; Activity (HL-60 [7]): Active; Activity (HL-60 [13]): Active; Activity (HL-60 [17]): Active
3 | CCCCOC(=O)[C@@]1(C)C(=O)C(C#N)=C[C@]2(C)[C@H]3C(=O)C=C4[C@@H]5[C@@H](C)[C@H](C)CC[C@]5(C)CC[C@@]4(C)[C@]3(C)CC[C@@H]12 | 26% | 1% | 3% | 2% | 24% | 1% | Active | 5.52 | 96% | Active | 6.17 | 20% | 15% | Activity (HL-60 [19]): Active; Activity (HL-60 [20]): Dose-dependent effect
